Experimental findings from ChEMBL document CHEMBL4334546, “Discovery of N-(Indazol-3-yl)piperidine-4-carboxylic Acids as RORγt Allosteric Inhibitors for Autoimmune Diseases” (ACS Med Chem Lett, 2020) are described below.

For series [1], the target named is T1, Nuclear receptor ROR-gamma (Homo sapiens, UniProt P51449).
T1 sequence (P51449 whole entry): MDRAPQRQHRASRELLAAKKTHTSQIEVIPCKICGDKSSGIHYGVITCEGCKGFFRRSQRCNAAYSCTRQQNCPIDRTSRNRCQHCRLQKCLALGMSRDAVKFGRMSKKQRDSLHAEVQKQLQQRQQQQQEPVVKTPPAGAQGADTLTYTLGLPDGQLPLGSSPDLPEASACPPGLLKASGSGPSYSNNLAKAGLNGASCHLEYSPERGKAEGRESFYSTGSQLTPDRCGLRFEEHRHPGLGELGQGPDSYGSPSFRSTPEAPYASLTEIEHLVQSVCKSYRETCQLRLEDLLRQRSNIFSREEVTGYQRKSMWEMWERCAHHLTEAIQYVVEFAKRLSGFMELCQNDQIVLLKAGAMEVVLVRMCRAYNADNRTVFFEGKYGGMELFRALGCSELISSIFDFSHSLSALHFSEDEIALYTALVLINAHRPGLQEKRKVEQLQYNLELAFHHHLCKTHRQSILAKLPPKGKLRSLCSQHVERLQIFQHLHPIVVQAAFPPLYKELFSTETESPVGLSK
The experiment in a line: Allosteric inhibition of recombinant His6-tagged RORgammat LBD (unknown origin) expressed in Escherichia coli BL21(DE3) assessed as inhibition of biotin-labelled SRC-1 peptide recruitment preincubated for 15 mins followed by biotin-labelled SRC-1 peptide addition and measured after overnight incubation by TR-FRET assay. Background: Time-resolved FRET reads energy transfer from a long-lived donor to a nearby acceptor.

Series [2] has as its target T1, Nuclear receptor ROR-gamma. Briefly: Allosteric inhibition of yeast GAL4 DNA domain-fused RORgammat LBD (97 to 518 residues) (unknown origin) expressed in HEK293T cells after 20 to 22 hrs by steady-glo luciferase assay. Format: cell-based.
The nature of series [3]: Clearance in Wistar Han rat at 0.5 mg/kg, iv or 1 mg/kg, po by LC-MS/MS analysis. Format: ADME, organism-based. The note with it: in vivo.
Series [4] in a line: Half life in Wistar Han rat at 0.5 mg/kg, iv or 1 mg/kg, po by LC-MS/MS analysis. Format: ADME, organism-based. Particulars: in vivo.
Series [5] in a line: Volume of distribution in Wistar Han rat at 0.5 mg/kg, iv or 1 mg/kg, po by LC-MS/MS analysis. Format: ADME, organism-based. The note with it: in vivo.
The nature of series [6]: Clearance in Beagle dog at 0.25 mg/kg, iv or 0.5 mg/kg, po by LC-MS/MS analysis. Format: ADME, organism-based, Canis lupus familiaris. The note with it: in vivo.
A short description of series [7]: Half life in Beagle dog at 0.25 mg/kg, iv or 0.5 mg/kg, po by LC-MS/MS analysis. Format: ADME, organism-based, Canis lupus familiaris. The note with it: in vivo.
Series [8] is described as follows: Volume of distribution in Beagle dog at 0.25 mg/kg, iv or 0.5 mg/kg, po by LC-MS/MS analysis. Format: ADME, organism-based, Canis lupus familiaris. The note with it: in vivo.
Series [9] is described as follows: Oral bioavailability in Wistar Han rat at 1 mg/kg by LC-MS/MS analysis. Format: ADME, organism-based. Particulars: in vivo.
The nature of series [10]: Oral bioavailability in Beagle dog at 0.5 mg/kg by LC-MS/MS analysis. Format: ADME, organism-based, Canis lupus familiaris. The note with it: in vivo.
Series [11] can be described thus: Protein binding in rat plasma. Format: ADME, cell-free. The note with it: read-out: PPB (converted).
Series [12] in a line: Protein binding in dog plasma. Particulars: read-out: PPB (converted). Format: ADME, cell-free, Canis lupus familiaris.
Series [13] in a line: Solubility of compound at pH 2. Format: physicochemical. The note with it: buffer.
The nature of series [14]: Solubility of compound at pH 7.4. Format: physicochemical. Particulars: buffer.
Series [15] in a line: Unbound clearance in Wistar Han rat at 0.5 mg/kg, iv or 1 mg/kg, po by LC-MS/MS analysis. Format: ADME, organism-based. The note with it: in vivo.
Series [16] deals with T2, Peroxisome proliferator-activated receptor gamma (Homo sapiens, UniProt P37231).
T2 sequence (P37231 whole entry): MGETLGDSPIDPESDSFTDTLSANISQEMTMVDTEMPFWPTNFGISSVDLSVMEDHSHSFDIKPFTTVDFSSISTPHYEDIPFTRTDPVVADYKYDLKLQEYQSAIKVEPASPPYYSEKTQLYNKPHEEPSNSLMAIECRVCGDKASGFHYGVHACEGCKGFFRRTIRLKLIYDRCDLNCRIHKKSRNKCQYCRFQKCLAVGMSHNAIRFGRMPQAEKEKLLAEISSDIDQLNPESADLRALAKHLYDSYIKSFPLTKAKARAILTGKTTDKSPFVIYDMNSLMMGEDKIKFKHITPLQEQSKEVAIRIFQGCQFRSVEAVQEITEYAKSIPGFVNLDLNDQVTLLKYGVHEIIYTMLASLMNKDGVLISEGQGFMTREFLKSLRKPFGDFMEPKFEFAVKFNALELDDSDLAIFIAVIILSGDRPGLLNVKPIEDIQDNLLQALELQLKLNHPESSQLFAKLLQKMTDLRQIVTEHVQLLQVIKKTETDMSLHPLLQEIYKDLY
Briefly: Displacement of [3H]rosiglitazone from human recombinant PPARgamma LBD expressed in insect cells measured after 24 hrs by scintillation counting analysis.

The target in series [17] is T1, Nuclear receptor ROR-gamma. The experiment in a line: Allosteric inhibition of RORgammaT in IL-1B/IL-23/IL-2/IL-6/T-Activator CD3/28 Dynabeads-stimulated human PBMC cells assessed as reduction in Th17 differentiation by measuring reduction in IL-17A level incubated for 4 days post-cell stimulation by ELISA. (In general: In an ELISA, binding on a coated surface is turned into a signal by an enzyme label.)

Series [18] is described as follows: Plasma concentration in C57BL/6 mouse at 1 mg/kg administered as single dose after 2 hrs. Format: ADME, organism-based. The method, boiled down: (§1)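 Acute pharmacodynamic model: mice received single doses across a dose range, and in this study both plasma compound concentration and Bcl-xL expression in thymocytes were measured to follow RORγt inhibition.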

Series [19] is described as follows: Plasma concentration in C57BL/6 mouse at 3 mg/kg administered as single dose after 2 hrs. Format: ADME, organism-based. In a few lines:
as §1

Series [20] is described as follows: Plasma concentration in C57BL/6 mouse at 10 mg/kg administered as single dose after 2 hrs. Format: ADME, organism-based. The method, boiled down: as §1
A short description of series [21]: Plasma concentration in C57BL/6 mouse at 30 mg/kg administered as single dose after 2 hrs. Format: ADME, organism-based. The method, boiled down: as §1
Series [22] is described as follows: Plasma concentration in C57BL/6 mouse at 100 mg/kg administered as single dose after 2 hrs. Format: ADME, organism-based. In a few lines: as §1
Series [23] is filed under the species Mus musculus. The experiment in a line: animal or person. Particulars: C57BL/6, 2 h, read-out: INH.
The species entered for series [24] is Mus musculus. Briefly: animal or person. Particulars: C57BL/6, 2 h, read-out: INH. The source holds these as a separate data set.
For series [25], the species on record is Mus musculus. Briefly: animal or person. The note with it: C57BL/6, 2 h, read-out: INH. The source holds these as a separate data set.
The species entered for series [26] is Mus musculus. The experiment in a line: animal or person. Particulars: C57BL/6, 2 h, read-out: INH. The source holds these as a separate data set.
Series [27] is filed under the species Mus musculus. Briefly: animal or person. The note with it: C57BL/6, 2 h, read-out: INH. The source holds these as a separate data set.
The species named for series [28] is Mus musculus. Briefly: animal or person. Particulars: C57BL/6, 2 h.

≈ marks a conversion by molar mass, not a printed value.

Usually IC50 stands for the concentration that inhibits the measured activity by half. On to `O=C(O)c1ccc(-c2nn(C(=O)c3c(Cl)cccc3Cl)c3ccccc23)cc1`, for which the IC50 in series [1] is 5 nM; in series [2], 400 nM.
As usually defined, the half-life is the time in which the quantity being followed falls by half. The bioavailability is dose-corrected exposure relative to a reference, in per cent. A low value points to poor availability. The solubility is the dissolved amount per volume that the medium holds. Low readings indicate a poorly soluble substance, high ones a readily soluble substance. For `O=C(O)[C@@H]1CCN(c2nn(C(=O)c3c(Cl)cccc3C3CC3)c3cccc(F)c23)C[C@H]1O`, the clearance in series [3] came out at 13 mL/min/kg; in [6] it was 1.4 mL/min/kg. Besides, the half-life was 3.7 h in [4] and 3.1 h in series [7]. In addition, the Vd amounted to 0.6 L/kg in [5] and 0.3 L/kg in series [8]. In addition, the results for the bioavailability in [9] and in [10] were 35% and 65%, respectively. Moreover, the fraction unbound in series [11] was 0.013; in [12], 0.003. The solubility in [13] was 28 µM (≈ 12.8 µg/mL); in series [14], 153 µM (≈ 70.1 µg/mL). In series [15], the CL free came to 1000 mL/min/kg.
Turning to `O=C(O)c1ccc(-c2nn(C(=O)c3c(Cl)cccc3C(F)(F)F)c3cccnc23)c(F)c1`, the 50% inhibitory concentration (IC50) in series [1] turned out to be 6 nM; in [2], 90 nM; in series [16], 2000 nM; in series [17], 33 nM; in the series listed under Mus musculus [28], 710 nM. For the same compound, the values for the clearance in [3] and in [6] were 76 mL/min/kg and 4.5 mL/min/kg, respectively. Besides, the half-life in series [4] is 0.4 h; in [7], 1.4 h. Further, the Vd in series [5] came out at 0.8 L/kg; in series [8], 0.4 L/kg. Further, the values for the bioavailability in series [9] and in [10] were 16% and 45%, respectively. Also, the fraction unbound in series [11] and in series [12] was 0.013 each time. Further, the figures for the solubility in series [13] and in [14] were below 2 µM and 147 µM (≈ 68.2 µg/mL), respectively. The concentration at 2 h in [18] was 0.18 µM; in [19] it was 0.73 µM; in [20], 4.1 µM; in series [21], 51 µM; in series [22], 254 µM. For the same compound, the CL free in series [15] is 5846 mL/min/kg. In addition, the inhibition in vivo at 1 mg/kg in the series filed under Mus musculus [23] turned out to be 17%. Also, in the series listed under Mus musculus [24], the inhibition in vivo at 3 mg/kg was 50%. In addition, the inhibition in vivo at 10 mg/kg in the series filed under Mus musculus [25] was determined as 69%. Besides, in the series listed under Mus musculus [26], the inhibition in vivo at 30 mg/kg amounted to 85%. Besides, in the series listed under Mus musculus [27], the inhibition in vivo at 100 mg/kg was 74%.
